From ChEMBL document CHEMBL3297713, “Discovery, optimization, and biological evaluation of 5-(2-(trifluoromethyl)phenyl)indazoles as a novel class of transient receptor potential A1 (TRPA1) antagonists” (J Med Chem, 2014)
One block for each compound: values may come before it.

Columns and labels:
[1] = target: Transient receptor potential cation channel subfamily A member 1 (Homo sapiens, UniProt O75762); experiment: Antagonist activity at human TRPA1 expressed in CHO-TREX cells assessed as inhibition of cinnamaldehyde-induced calcium flux incubated 10 mins prior to cinnamaldehyde addition by FLIPR assay relative to control; format: cell-based
Outline: (§1)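 TRPA1-expressing CHO-TREX cells, channel expression induced with tetracycline (0.5 µg/mL human, 1 µg/mL mouse or rat). Cells loaded with Fluo4-AM for 90 min at room temperature, washed, then test agent added in HBSS/20 mM HEPES/2.5 mM probenecid/0.1% BSA. Agonist added 10 min later at EC80: human cinnamaldehyde 30 µM, AITC 2.5 µM, dibenzoxazepine-carboxamide 5 nM; rat and mouse cinnamaldehyde 40 µM. FLIPR calcium flux; mean of triplicates fitted to sigmoidal dose-response curves.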

CHO-K1 [2] = experiment: Selectivity ratio of IC50 for human TRPV3 expressed in CHOK1 cells to IC50 for human TRPA1 expressed in CHO-TREX cells; format: cell-based
Outline: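 Calcium influx was measured by FLIPR in Fluo4-AM-loaded cells: hTRPV3 CHO-K1 challenged with 40 µM 2-APB, and hTRPA1 CHO-TREX (0.5 µg/mL tetracycline) challenged with 30 µM cinnamaldehyde, 2.5 µM AITC or 5 nM dibenzoxazepine carboxamide, all at EC80. Compounds were added 10 min ahead of agonist in HEPES-buffered HBSS with probenecid. Sigmoidal curves were fitted to triplicate means.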

[3] = target: T1, Transient receptor potential cation channel subfamily V member 3 (Homo sapiens, UniProt Q8NET8); experiment: (§2) Antagonist activity at human TRPV3 expressed in CHOK1 cells assessed as inhibition of 2-APB-induced calcium flux incubated 10 mins prior to 2-APB addition by FLIPR assay relative to control; format: cell-based, CHO-K1
T1 sequence (Q8NET8 whole entry): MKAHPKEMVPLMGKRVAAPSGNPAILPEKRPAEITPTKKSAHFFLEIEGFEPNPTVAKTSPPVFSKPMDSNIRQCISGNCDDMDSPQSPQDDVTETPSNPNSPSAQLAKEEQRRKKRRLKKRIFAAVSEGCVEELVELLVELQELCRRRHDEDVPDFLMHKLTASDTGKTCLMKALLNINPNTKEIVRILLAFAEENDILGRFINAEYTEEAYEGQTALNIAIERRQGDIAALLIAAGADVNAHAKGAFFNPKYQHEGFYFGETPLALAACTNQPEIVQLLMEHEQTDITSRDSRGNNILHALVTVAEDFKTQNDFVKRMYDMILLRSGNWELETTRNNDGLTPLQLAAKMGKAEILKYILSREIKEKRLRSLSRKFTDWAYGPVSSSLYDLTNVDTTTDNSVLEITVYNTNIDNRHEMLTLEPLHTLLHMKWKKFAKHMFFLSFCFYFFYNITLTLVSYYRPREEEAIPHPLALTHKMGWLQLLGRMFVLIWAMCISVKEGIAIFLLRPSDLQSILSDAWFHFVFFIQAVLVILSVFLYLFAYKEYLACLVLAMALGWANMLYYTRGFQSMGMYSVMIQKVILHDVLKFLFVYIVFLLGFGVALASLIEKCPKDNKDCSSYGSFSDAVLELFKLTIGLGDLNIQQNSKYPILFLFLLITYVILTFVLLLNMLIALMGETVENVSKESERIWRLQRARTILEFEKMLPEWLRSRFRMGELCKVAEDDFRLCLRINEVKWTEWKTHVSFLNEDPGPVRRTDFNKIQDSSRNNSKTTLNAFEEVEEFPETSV

[4] = target: T2, Transient receptor potential cation channel subfamily V member 3 (Homo sapiens) (UniProt Q8NET8); experiment: as §2; format: cell-based; design: concentration or dose not given beside the values; settings: CHO-K1
T2 sequence (whole entry): T1 sequence (Q8NET8 whole entry)

[5] = target: Transient receptor potential cation channel subfamily A member 1 (Rattus norvegicus, UniProt Q6RI86); experiment: (§3) Antagonist activity at rat TRPA1 expressed in CHO-TREX cells assessed as inhibition of cinnamaldehyde-induced calcium flux incubated 10 mins prior to cinnamaldehyde addition by FLIPR assay relative to control; format: cell-based; outline: as §1
[6] = target: Transient receptor potential cation channel subfamily A member 1 (Rattus norvegicus) (UniProt Q6RI86); experiment: as §3; format: cell-based; design: concentration or dose not given beside the values; outline: as §1
CHO-K1 [7] = experiment: Selectivity ratio of IC50 for human TRPV1 expressed in CHOK1 cells to IC50 for human TRPA1 expressed in CHO-TREX cells; format: cell-based
Outline: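 Stable hTRPV1 CHO-K1 and tetracycline-induced (0.5 µg/mL) hTRPA1 CHO-TREX cells were loaded with Fluo4-AM for 90 min at room temperature and read on FLIPR. Antagonist preincubation was 10 min before EC80 agonist: capsaicin 40 nM (TRPV1); cinnamaldehyde 30 µM, AITC 2.5 µM or dibenzoxazepine carboxamide 5 nM (TRPA1). Buffer contained probenecid and BSA. IC50s were fitted from triplicate means of max−min calcium signal.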

[8] = target: Transient receptor potential cation channel subfamily A member 1 (Mus musculus) (UniProt Q8BLA8); experiment: (§4) Antagonist activity at mouse TRPA1 expressed in CHO-TREX cells assessed as inhibition of cinnamaldehyde-induced calcium flux incubated 10 mins prior to cinnamaldehyde addition by FLIPR assay relative to control; format: cell-based; design: concentration or dose not given beside the values; outline: as §1
[9] = target: Transient receptor potential cation channel subfamily A member 1 (Mus musculus, UniProt Q8BLA8); experiment: as §4; format: cell-based; outline: as §1
[10] = target: Transient receptor potential cation channel subfamily V member 1 (Homo sapiens, UniProt Q8NER1); experiment: Antagonist activity at human TRPV1 expressed in CHOK1 cells assessed as inhibition of capsaicin-induced calcium flux incubated 10 mins prior to capsaicin addition by FLIPR assay relative to control; format: cell-based, CHO-K1; settings: for inhibition: CHO-K1
CHO-K1 [11] = experiment: Selectivity ratio of IC50 for human TRPM8 expressed in CHOK1 cells to IC50 for human TRPA1 expressed in CHO-TREX cells; format: cell-based
Outline: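 FLIPR calcium-flux antagonist assays with Fluo4-AM loading (90 min, room temperature) in HBSS/20 mM HEPES/2.5 mM probenecid/0.1% BSA. Compound added 10 min before agonist at EC80: 40 µM menthol for CHO-K1 hTRPM8; for tetracycline-induced (0.5 µg/mL) CHO-TREX hTRPA1, 30 µM cinnamaldehyde, 2.5 µM AITC or 5 nM dibenzoxazepine carboxamide. Response is maximum minus minimum. IC50s come from sigmoidal fits of triplicate means.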

[12] = target: Transient receptor potential cation channel subfamily M member 8 (Homo sapiens, UniProt Q7Z2W7); experiment: Antagonist activity at human TRPM8 expressed in CHOK1 cells assessed as inhibition of menthol-induced calcium flux incubated 10 mins prior to menthol addition by FLIPR assay relative to control; format: cell-based, CHO-K1; settings: for inhibition: CHO-K1
[13] = Cmax in Wistar rat at 10 mg/kg, po; format: ADME, organism-based; design: dose 10 mg/kg, route oral; settings: in vivo
Outline: (§5)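 Male Wistar rats dosed orally at 10 mg/kg as a suspension in 0.5% methylcellulose/0.5% Tween80.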

[14] = Volume of distribution at steady state in Wistar rat at 3 mg/kg, iv; format: ADME, organism-based; design: dose 3 mg/kg, route intravenous; settings: in vivo, read-out: Vdss
[15] = Tmax in Wistar rat at 10 mg/kg, po; format: ADME, organism-based; design: dose 10 mg/kg, route oral; settings: in vivo; outline: as §5
[16] = AUC in Wistar rat at 10 mg/kg, po; format: ADME, organism-based; design: dose 10 mg/kg, route oral; settings: plasma; outline: as §5
[17] = Half life in Wistar rat at 3 mg/kg, iv; format: ADME, organism-based; design: dose 3 mg/kg, route intravenous; settings: in vivo
[18] = Clearance in Wistar rat at 3 mg/kg, iv; format: ADME, organism-based; design: dose 3 mg/kg, route intravenous; settings: in vivo
Outline: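 Wistar rats given 3 mg/kg i.v. as a solution in 75% PEG300/25% D5W.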

[19] = Oral bioavailability in Wistar rat at 10 mg/kg; format: ADME, organism-based; settings: in vivo; outline: as §5

Sequence of Transient receptor potential cation channel subfamily V member 1 (Q8NER1 whole entry): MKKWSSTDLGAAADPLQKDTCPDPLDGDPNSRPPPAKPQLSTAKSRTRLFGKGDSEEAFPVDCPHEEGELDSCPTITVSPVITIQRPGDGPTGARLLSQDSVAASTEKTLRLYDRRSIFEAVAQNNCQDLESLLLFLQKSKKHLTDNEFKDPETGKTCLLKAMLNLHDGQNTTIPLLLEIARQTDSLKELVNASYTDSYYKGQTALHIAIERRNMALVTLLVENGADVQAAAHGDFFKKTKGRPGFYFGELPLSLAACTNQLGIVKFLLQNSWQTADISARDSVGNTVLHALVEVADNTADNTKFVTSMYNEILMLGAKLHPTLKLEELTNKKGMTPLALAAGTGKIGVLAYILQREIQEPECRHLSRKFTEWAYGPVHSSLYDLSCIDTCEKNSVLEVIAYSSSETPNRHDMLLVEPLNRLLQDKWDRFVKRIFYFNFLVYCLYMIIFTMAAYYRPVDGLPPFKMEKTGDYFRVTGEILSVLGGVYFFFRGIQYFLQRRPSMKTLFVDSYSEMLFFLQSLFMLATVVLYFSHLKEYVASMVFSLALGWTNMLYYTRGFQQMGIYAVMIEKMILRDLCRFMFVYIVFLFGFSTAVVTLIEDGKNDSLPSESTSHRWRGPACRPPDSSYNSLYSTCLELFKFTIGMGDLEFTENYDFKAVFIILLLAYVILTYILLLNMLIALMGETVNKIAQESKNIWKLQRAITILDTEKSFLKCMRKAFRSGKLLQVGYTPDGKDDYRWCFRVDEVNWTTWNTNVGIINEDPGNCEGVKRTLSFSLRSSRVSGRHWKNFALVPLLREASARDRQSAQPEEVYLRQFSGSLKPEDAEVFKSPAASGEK
Sequence of Transient receptor potential cation channel subfamily A member 1 (Homo sapiens, UniProt O75762) (O75762 whole entry): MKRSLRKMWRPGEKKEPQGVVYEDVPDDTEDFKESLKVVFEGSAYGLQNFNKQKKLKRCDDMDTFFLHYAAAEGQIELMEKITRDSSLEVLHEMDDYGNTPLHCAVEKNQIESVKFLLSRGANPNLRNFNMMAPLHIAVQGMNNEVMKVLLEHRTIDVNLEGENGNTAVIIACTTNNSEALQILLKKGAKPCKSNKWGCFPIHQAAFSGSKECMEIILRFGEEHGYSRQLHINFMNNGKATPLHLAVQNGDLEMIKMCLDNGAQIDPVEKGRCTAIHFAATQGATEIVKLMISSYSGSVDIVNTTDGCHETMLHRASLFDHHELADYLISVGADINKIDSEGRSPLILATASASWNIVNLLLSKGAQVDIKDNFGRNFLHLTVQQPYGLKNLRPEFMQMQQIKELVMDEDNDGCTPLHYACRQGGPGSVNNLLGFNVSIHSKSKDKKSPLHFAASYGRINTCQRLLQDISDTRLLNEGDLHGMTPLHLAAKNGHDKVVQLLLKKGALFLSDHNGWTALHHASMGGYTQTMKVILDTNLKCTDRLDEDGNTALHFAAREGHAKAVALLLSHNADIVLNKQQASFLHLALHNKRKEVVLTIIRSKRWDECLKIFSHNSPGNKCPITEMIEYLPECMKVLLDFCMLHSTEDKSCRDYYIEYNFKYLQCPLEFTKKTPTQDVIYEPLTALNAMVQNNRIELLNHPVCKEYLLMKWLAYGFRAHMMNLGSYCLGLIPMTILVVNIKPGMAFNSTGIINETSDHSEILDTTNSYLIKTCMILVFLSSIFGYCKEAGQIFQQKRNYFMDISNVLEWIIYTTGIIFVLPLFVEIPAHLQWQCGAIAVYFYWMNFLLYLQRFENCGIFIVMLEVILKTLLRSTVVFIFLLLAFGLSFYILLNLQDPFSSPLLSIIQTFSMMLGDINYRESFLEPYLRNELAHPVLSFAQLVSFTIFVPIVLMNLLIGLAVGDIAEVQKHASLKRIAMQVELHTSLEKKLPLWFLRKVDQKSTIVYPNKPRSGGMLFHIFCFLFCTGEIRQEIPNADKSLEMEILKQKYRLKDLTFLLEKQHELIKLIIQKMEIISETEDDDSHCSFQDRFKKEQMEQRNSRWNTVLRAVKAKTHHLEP
Sequence of Transient receptor potential cation channel subfamily A member 1 (Rattus norvegicus) (Q6RI86 whole entry): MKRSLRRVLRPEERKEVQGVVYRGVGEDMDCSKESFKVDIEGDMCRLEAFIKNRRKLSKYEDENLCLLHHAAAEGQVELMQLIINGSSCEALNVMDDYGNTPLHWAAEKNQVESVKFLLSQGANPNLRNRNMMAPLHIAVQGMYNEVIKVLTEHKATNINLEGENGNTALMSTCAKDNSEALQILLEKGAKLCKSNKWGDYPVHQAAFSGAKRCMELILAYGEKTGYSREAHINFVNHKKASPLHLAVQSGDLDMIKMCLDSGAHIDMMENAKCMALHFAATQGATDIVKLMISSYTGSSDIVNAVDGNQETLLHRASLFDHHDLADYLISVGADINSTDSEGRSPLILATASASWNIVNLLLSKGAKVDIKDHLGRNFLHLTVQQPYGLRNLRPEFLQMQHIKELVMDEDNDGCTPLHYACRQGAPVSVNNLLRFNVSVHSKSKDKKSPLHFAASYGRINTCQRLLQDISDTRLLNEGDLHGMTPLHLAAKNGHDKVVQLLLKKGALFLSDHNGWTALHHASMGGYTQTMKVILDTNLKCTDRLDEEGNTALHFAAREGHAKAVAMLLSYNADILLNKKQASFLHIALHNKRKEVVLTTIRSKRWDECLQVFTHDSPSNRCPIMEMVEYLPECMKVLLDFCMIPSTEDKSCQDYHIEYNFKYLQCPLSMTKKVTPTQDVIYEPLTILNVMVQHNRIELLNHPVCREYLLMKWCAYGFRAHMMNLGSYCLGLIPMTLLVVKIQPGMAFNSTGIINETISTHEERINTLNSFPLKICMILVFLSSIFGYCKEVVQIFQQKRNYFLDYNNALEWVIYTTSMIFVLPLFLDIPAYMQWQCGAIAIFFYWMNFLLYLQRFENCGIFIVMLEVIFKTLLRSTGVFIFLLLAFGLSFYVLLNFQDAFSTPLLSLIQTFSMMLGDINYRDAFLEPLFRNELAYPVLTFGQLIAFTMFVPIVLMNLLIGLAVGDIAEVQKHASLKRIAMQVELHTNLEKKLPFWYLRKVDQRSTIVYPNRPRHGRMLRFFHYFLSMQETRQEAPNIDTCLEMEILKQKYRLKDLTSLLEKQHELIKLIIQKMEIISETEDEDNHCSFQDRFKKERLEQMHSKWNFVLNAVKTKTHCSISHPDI
Sequence of Transient receptor potential cation channel subfamily A member 1 (Rattus norvegicus, UniProt Q6RI86) (Q6RI86 whole entry): as above
Sequence of Transient receptor potential cation channel subfamily A member 1 (Mus musculus, UniProt Q8BLA8) (Q8BLA8 whole entry): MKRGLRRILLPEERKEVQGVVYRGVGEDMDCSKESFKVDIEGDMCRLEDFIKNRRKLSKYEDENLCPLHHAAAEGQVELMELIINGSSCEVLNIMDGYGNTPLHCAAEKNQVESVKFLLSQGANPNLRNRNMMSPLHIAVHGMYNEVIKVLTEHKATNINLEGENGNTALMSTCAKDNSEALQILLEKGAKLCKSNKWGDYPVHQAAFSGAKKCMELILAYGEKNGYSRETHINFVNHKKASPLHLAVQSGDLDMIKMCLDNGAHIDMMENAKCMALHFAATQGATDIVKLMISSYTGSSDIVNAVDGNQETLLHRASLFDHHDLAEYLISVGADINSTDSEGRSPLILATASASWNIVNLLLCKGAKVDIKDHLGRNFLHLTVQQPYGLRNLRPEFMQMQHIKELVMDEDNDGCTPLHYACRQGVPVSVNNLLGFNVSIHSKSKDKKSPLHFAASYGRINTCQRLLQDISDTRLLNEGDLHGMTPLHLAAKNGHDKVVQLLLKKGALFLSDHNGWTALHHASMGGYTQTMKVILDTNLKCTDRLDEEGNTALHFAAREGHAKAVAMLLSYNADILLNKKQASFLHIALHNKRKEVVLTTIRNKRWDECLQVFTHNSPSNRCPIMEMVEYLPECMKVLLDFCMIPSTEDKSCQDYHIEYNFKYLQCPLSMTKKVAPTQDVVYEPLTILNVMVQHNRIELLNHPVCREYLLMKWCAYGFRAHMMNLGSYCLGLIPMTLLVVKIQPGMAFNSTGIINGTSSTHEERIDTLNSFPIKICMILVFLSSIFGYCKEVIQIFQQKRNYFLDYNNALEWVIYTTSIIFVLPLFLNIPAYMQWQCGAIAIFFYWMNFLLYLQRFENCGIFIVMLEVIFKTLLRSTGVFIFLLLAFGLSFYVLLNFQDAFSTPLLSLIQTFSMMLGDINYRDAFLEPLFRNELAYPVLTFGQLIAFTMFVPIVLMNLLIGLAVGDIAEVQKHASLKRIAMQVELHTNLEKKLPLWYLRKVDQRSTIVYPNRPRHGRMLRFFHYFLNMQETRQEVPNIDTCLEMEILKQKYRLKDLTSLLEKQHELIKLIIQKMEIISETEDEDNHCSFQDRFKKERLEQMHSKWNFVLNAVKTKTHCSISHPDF
Sequence of Transient receptor potential cation channel subfamily A member 1 (Mus musculus) (Q8BLA8 whole entry): as above

Structure (SMILES): CC(C)c1ccccc1-c1ccc2[nH]ncc2c1
- IC50 [1]: 0.514 µM
- inhibition [1]: 93%

Structure (SMILES): CNC(=O)c1cc2[nH]ncc2cc1-c1ccccc1C(F)(F)F
- IC50 [1]: > 30 µM

Structure (SMILES): Fc1c(-c2ccccc2C(F)(F)F)ccc2[nH]ncc12
- IC50 [1]: 0.296 µM
- inhibition [1]: 97%

Structure (SMILES): Fc1cccc(C(F)(F)F)c1-c1ccc2[nH]ncc2c1
- IC50 [1]: 1.23 µM
- inhibition [1]: 95%

Structure (SMILES): CC(C)(C)c1ccccc1-c1ccc2[nH]ncc2c1
- IC50 [1]: 3.4 µM
- inhibition [1]: 96%

Structure (SMILES): Fc1ccc(-c2ccc3[nH]ncc3c2)c(C(F)(F)F)c1
- IC50 [1]: 30 µM

Structure (SMILES): Cn1ncc2cc(-c3ccccc3C(F)(F)F)ccc21
- IC50 [1]: 7.41 µM
- inhibition [1]: 98%

Structure (SMILES): Fc1cccc(-c2ccc3[nH]ncc3c2)c1C(F)(F)F
- IC50 [1]: 8.9 µM
- inhibition [1]: 97%

Structure (SMILES): Fc1ccccc1-c1ccc2[nH]ncc2c1
- IC50 [1]: 3.95 µM
- inhibition [1]: 68%

Structure (SMILES): N#Cc1ccccc1-c1ccc2[nH]ncc2c1
- IC50 [1]: 1.29 µM
- inhibition [1]: 91%

Structure (SMILES): Cc1ccccc1-c1ccc2[nH]ncc2c1
- IC50 [1]: 7.81 µM
- inhibition [1]: 78%

These reach a lower IC50 [1]. Values come first.

- IC50 [1]: 0.129 µM
- inhibition [1]: 100%
Structure (SMILES): N#Cc1cc2[nH]ncc2cc1-c1ccccc1C(F)(F)F

- IC50 [1]: 0.05 µM
- inhibition [1]: 100%
Structure (SMILES): CCc1cc2[nH]ncc2cc1-c1ccccc1C(F)(F)F

- IC50 [1]: 0.048 µM
- inhibition [1]: 98%
Structure (SMILES): Fc1cc2[nH]ncc2cc1-c1ccccc1C(F)(F)F

- IC50 [3]: > 30 µM
- inhibition [4]: 22%
- IC50 [5]: 0.627 µM
- inhibition [6]: 100%
- inhibition [8]: 100%
- IC50 [9]: 0.254 µM
- IC50 [10]: 11.5 µM
- inhibition [10]: 78%
- IC50 [12]: 6.4 µM
- inhibition [12]: 100%
- IC50 [1]: 0.036 µM
- inhibition [1]: 99%
Structure (SMILES): FC(F)(F)Oc1cc2[nH]ncc2cc1-c1ccccc1C(F)(F)F
- Ratio IC50 (CHO-K1 [2]): > 100
- Ratio IC50 (CHO-K1 [7]): > 100
- Ratio IC50 (CHO-K1 [11]): > 100

- IC50 [3]: > 30 µM
- inhibition [4]: 0%
- Cmax [13]: 6.05 µM
- Vd [14]: 1.65 L/kg
- IC50 [5]: 0.169 µM
- inhibition [6]: 98%
- Tmax [15]: 0.5 h
- AUC [16]: 26.2 µM·h
- half-life [17]: 3.4 h
- clearance [18]: 0.816 L/h/kg
- inhibition [8]: 100%
- IC50 [9]: 0.094 µM
- bioavailability [19]: 63%
- IC50 [10]: 16.7 µM
- inhibition [10]: 70%
- IC50 [12]: 17.1 µM
- inhibition [12]: 71%
- IC50 [1]: 0.024 µM
- inhibition [1]: 98%
Structure (SMILES): FC(F)(F)c1ccccc1-c1cc2cn[nH]c2cc1Cl
- Ratio IC50 (CHO-K1 [2]): > 100
- Ratio IC50 (CHO-K1 [7]): > 100
- Ratio IC50 (CHO-K1 [11]): > 100
